From PubChem BioAssay
Rows were chosen to be rich in hits. Some 1.4% of all compounds tested hit in one or more screens of this group.
bovine MsrA act – bovine methionine sulfoxide reductase A activation. purified bovine MsrA, absorbance read-out. activation, % at 10.6 µM. 360,000 tested, 0.3% active; in the data active = activation above about 7.5%;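 also: 0% = vehicle and 100% = reference activator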
MsrA inhibitor – inhibits bovine methionine sulfoxide reductase A | purified bovine MsrA, absorbance read-out | 360,000 tested, 0.75% active | inhibition, % at 15.5 µM; in the data active = inhibition above about 4.5%;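 also: 0% = vehicle wells with enzyme and 100% = reference inhibitor wells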
ARFGAP1 inhibitor – inhibits rat ARF GTPase activating protein 1. AID 651572. inhibition, % at 16.5 µM. Q62848. Arfgap1-stimulated ARF1 GTP hydrolysis, GDP FP detection. 360,000 tested, 0.26% active;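 active = inhibition above a per-plate limit, mean inhibition of low control wells plus 3 SD, cut at about 25% in these data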;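 also: 0% = DMSO wells with enzyme and 100% = wells lacking Arfgap1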
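system = rat Arfgap1 catalytic domain, aa 1-136 | technique = FP, GDP Alexa 633 tracer displaced from anti-GDP antibody, 620/688 nm | compound = one concentration, 16.5 µM, DMSO 1.26% | medium = HEPES-based buffer, pH 7.5 | timing = compound-enzyme preincubation 20 min, reaction 120 min, detection 60 min, 25 °C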
ASAP1 inh – blocks human ASAP1-stimulated Arf1 GTP hydrolysis. inhibition, % at 16.5 µM. Q9ULH1. AID 624377. GDP FP detection. 360,000 tested, 0.19% active; in the data active = inhibition above about 25%;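 also: 0% = vehicle with enzyme and substrate and 100% = no enzyme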
ARFGAP1 confirm – confirmation of rat ARFGAP1 inhibitors | ARFGAP1-stimulated ARF1 GTP hydrolysis, GDP tracer FP | inhibition, % at 16.5 µM | AID 651608 | 890 tested, 30% active | shares compounds with ARFGAP1 inhibitor;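 active = average inhibition over triplicates above the hit cutoff set in the earlier primary screen, cut at about 25% in these data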;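 also: 0% = Arfgap1 plus ARF1-GTP with DMSO and 100% = wells lacking Arfgap1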
Target sequence (Q62848 whole entry, looked up): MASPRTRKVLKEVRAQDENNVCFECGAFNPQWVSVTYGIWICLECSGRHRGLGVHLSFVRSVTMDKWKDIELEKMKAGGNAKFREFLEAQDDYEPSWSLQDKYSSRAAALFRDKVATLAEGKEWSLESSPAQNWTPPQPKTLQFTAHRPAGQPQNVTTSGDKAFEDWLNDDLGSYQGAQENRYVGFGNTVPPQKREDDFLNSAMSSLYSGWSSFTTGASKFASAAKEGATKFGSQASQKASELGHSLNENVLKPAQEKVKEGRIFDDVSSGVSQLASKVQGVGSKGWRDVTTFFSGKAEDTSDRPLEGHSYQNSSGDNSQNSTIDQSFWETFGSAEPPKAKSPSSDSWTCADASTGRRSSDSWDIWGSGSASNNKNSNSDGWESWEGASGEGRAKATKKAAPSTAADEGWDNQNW
Numbers without * were called inactive; x = not tested or not shown; ! = repeats disagree.

SMILES	bovine MsrA act	MsrA inhibitor	ARFGAP1 inhibitor	ASAP1 inh	ARFGAP1 confirm
Cc1ccc2cc(C)c3nnc(SCC(=O)Nc4nc5c(s4)CCCC5)n3c2c1C	-1	1	27*	-11	-7
O=C(N/N=C/c1ccc(O)cc1O)c1ccc(CN2C(=O)c3cccc4cccc2c34)cc1	-6	4	27*	7	80*
O=C(Nc1ccc(-c2cn3ccccc3n2)cc1)c1cccs1	-3	4	25*	-2	86*
Cc1ccc(/C=C(\CCC(=O)O)c2nc3ccccc3s2)cc1[N+](=O)[O-]	-5	4	31*	18	39*
C=CCNc1oc(-c2ccc(Cl)cc2)nc1C#N	-7	1	-5	-9	x
Cc1nnc(-c2cccc(Br)c2)c2cn(-c3ccccc3)nc12	-3	0	-1	12	x
Nc1c(-c2ccccc2)cnn1-c1ccccc1	-1	0	-5	-6	x
COc1cc(NC(=O)c2cc3ccccc3o2)ccc1NC(=O)c1ccco1	-2	0	27*	-1	11
CNC(C)C#Cc1ccc2sc3cccc(OC)c3c(=O)c2c1 (configuration not stated)	-6	1	28*	22	6
COc1cc(/C=C/CNC[C@H]2O[C@@H](n3cnc4c(N)ncnc43)[C@H](O)[C@@H]2O)ccc1O	-7	x	x	x	x
C/C=C\C(=O)Nc1cccc(C2=NOC3(C2)C[C@@H](C(N)=O)N(C(=O)c2ccc(OC)cc2)C3)c1 (some centres not stated)	x	0	-5	14	x
C(=C\c1ccco1)/c1ccc2ccccc2n1	0	1	-8	0	x
COc1ccccc1NC(=O)CN(c1ccccc1)S(=O)(=O)c1ccccc1	-13	-1	-2	18	x
COC(=O)CNC(=O)c1ccccc1	-1	0	-5	1	x
Oc1c(Br)cc(/C=N/n2c(-c3ccccc3)n[nH]c2=S)cc1Br	2	3	-6	-5	x
Cc1ccc2[nH]c3c(=O)n(CC(=O)Nc4ccccc4N4CCN(C)CC4)ncc3c2c1	-5	1	25*	8	48*
COc1ccc(S(=O)(=O)N2CCCCCC2)cc1N(C)S(=O)(=O)c1ccccc1	-2	0	26*	10	1
CCOC(=O)[C@]12CCCC=C1N(CCc1ccc(OC)c(OC)c1)C(=O)[C@H](CC(=O)N1CCCC1)C2	x	1	-10	-1	x
O=C1N=C(N2CCCCC2)S/C1=C\c1ccncc1	-3	2	0	-2	x
COc1ccc(N(C(=O)c2ccco2)C(C(=O)NC2CCCC2)c2cccnc2)c(OC)c1 (configuration not stated)	-3	1	26*	-7	8
C#CCNC(=O)C[C@H]1C[C@@]2(C(=O)OC)C(=C[C@H](C(C)C)O[C@@H]2C2CC2)N(Cc2ccccc2)C1=O	x	0	-16	5	x
CCCCN(CC)CCNC(=O)c1cc2c(=O)[nH]c3ccc(C)cc3c2s1	-2	2	29*	1	-4
C[n+]1c2cc(N)ccc2cc2ccc(N)cc21	-1	0	25*!	20	3
CCS(=O)(=O)C(=C1NCCO1)S(=O)(=O)CC	-13	0	25*	-1	-4
C[C@@H]1CCCCO[C@H](CN(C)Cc2ccc(C(=O)O)cc2)[C@H](C)CN([C@@H](C)CO)C(=O)c2cc(NC(=O)Nc3ccc(C(F)(F)F)cc3)ccc2O1	-8	0	25*	7	0
SMILES	bovine MsrA act	MsrA inhibitor	ARFGAP1 inhibitor	ASAP1 inh	ARFGAP1 confirm
Cc1cc(C)c(S(=O)(=O)c2ccc(F)cc2C)c(Cl)n1	-4	1	30*	9	1
CC(/C=C/c1ccc2c(c1)OCO2)=N\NC(=O)c1ccccc1	-5	4	8	1	x
O=C(/C=C/c1ccco1)Nc1ccc(N2CCCC2)cc1	-1	2	26*	12	-1
Cc1nc(-c2cccc(S(=O)(=O)N3CC(C)CC(C)C3)c2)cs1 (configuration not stated)	2	0	26*	-11	2
O=C(COC(=O)c1ccc(=O)[nH]c1)Nc1cccc(S(=O)(=O)N2CCOCC2)c1	-2	-1	-1	-3	x
CC1CCCCN1CC(O)COCCC12CC3CC(CC(C3)C1)C2 (configuration not stated)	-15	0	25*	7	-8
O=C(Nc1ccon1)c1ccc(N2CCCCC2)c([N+](=O)[O-])c1	-2	0	-2	-4	x
O=C(C[n+]1cccc(C(=O)Nc2ccccc2)c1)c1ccc([N+](=O)[O-])cc1	0	0	-3	5	x
